Screening results: PubChem, Broad Institute
Env fusion inh: inhibitors of HIV-1 Env-driven cell-cell fusion, primary screen, HeLa-JRFL effector, CEM21 target cells, luciferase; inhibition, % at 12.3 µM; hit rate 1.1% among 360,000;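 active = mean replicate inhibition score of at least 50 and every replicate individually at or above 50; inconclusive = only one of the two criteria met; inactive = mean below 50 and not all replicates reaching 50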
FN deposit inh: inhibitors of fibronectin matrix deposition, primary screen, AH1F cells, Alexa488-fibronectin fluorescence, plate reader | AH1F fibroblasts, overnight | hit rate 0.086% among 350,000 | inhibition, % at 12.6 µM | AID 743247, 2014;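 active = mean inhibition across replicates of 30% or more, regardless of how many single replicates reach that level; inconclusive = mean under 30% yet at least half of replicates reach 30%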
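Schedule: 1 h cell adhesion before compound, then overnight fibronectin incubation; test system: AH1F fibroblast monolayer depositing Alexa488-labelled fibronectin into matrix; quantity: 10000 AH1F cells per well; probe or stimulus: fluorescent fibronectin at 24 nM final; signal: fluorescence, ex 485 nm, em 525 nm; evaluation: percent inhibition as loss of matrix-bound fibronectin fluorescence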
rRNA inh HTS: reduced GFP signal of wild-type E. coli, primary screen, bacterial rRNA inhibitor project, GFP/RFP fluorescence, OD600, single point; E. coli WT GFP vs humanized-ribosome RFP mutants, 24 h; stronger effect = lower value; DMSO median 0, no signal -100; GFP signal change (wild-type ribosome), % (concentration not given with the values); hit rate 1.6% among 350,000;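 active = significant combined selectivity score with lowered wild-type GFP, culture density cut under 30%, mutant RFP and density less affected; inactive = any of these conditions unmet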
S100A4 inh HTS: inhibitors of S100A4-myosin IIA peptide binding, primary screen, biochemical, fluorescence polarization, TAMRA-MyoIIA peptide; hit rate 0.14% among 360,000; inhibition, % at 10.7 µM; AID 652163, 2013;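 active = mean inhibition of at least 70% across replicates, with every replicate also reaching that level; inconclusive = mean inhibition reaches 70% but some replicates fall short; inactive = mean inhibition below 70%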
Target sequence (P26447 whole entry, looked up): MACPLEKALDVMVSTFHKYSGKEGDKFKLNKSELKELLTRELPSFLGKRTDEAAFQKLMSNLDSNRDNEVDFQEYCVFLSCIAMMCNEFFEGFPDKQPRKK
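incubation = readout 5 min after mixing, signal stable up to 60 min | system = S100A4 monomer protein | buffer or medium = HEPES pH 7.2 with CaCl2, KCl, NaCl, DTT, Triton | benchmarks = neutral control DMSO, positive control TFP | also added = fluorescent myosin IIA peptide, 5 nM | compound dosing = one concentration per compound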
Vif inh: HIV Vif self-association inhibitors, primary screen, imaging, HEK293T, single point; HEK293T cells, Vif self-association by quenched fluorescence, 24 h; inhibition, % at 7.49 µM; hit rate 0.35% among 340,000; AID 602346, 2012; in the data active = inhibition above about 50%, passing the limit was not always enough; inconclusive = no clear call, values can overlap the other calls; inactive = below about 31%
miR122 inh: miR-122 Renilla sensor signal increase in Huh7, primary screen, miR-122 inhibitor project, cell-based, single point, plate reader; Huh7 miR-122 Renilla luciferase sensor, 48 h; neutral wells = 0, positive control = 100; activation (reporter increase), % at 12.5 µM; hit rate 0.3% among 340,000; AID 602342, 2012;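 active = mean replicate activation score at least 90 and every replicate individually at or above 90; inconclusive = only one of the two criteria met; inactive = neither criterion met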;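 note: higher luciferase means less miR-122 activity so hits act as miR-122 inhibitors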
Each line names hits and unclear results; the compound was inactive in the other large screens; ! = not active in a repeat; [ ] = another dose, or the depositor's remark. Shown are actives, neighbours in structure and some others; about 2.6% of the full set was active somewhere.

O=C(CCCN1C(=O)C(=Cc2ccc3c(c2)OCO3)SC1=S)Nc1ccc(C(=O)O)c(O)c1	rRNA inh HTS -26 (no result: Vif inh)
O=C(Nc1ccc(S(=O)(=O)N2CCOCC2)cc1)c1cc(-c2cc(Cl)ccc2O)n[nH]1	rRNA inh HTS -38
O=C(COC(=O)/C=C/c1ccc(Cl)cc1)Nc1cccc(S(=O)(=O)NC2=NCCCCC2)c1	rRNA inh HTS -20.1 (no result: Env fusion inh)
Cc1ccc(Cl)cc1NC1=C/C(=N\S(=O)(=O)c2cccs2)c2ccccc2C1=O	Env fusion inh 112.3 (no result: FN deposit inh)
CSc1ccccc1OCc1cc(C(=O)N2CCC(c3ccncc3)CC2)no1	rRNA inh HTS -41
S=C(NCc1cccs1)Nc1cc(Cl)cc(Cl)c1	none (no result: miR122 inh)
C[C@@H]1CN([C@@H](C)CO)C(=O)c2cc(NC(=O)NC3CCCCC3)ccc2O[C@H]1CN(C)Cc1ccncc1	none (no result: Vif inh)
C/C(=N\NC(=O)c1ccc(Cn2cc([N+](=O)[O-])cn2)o1)c1cccc(NC(=O)c2cccnc2)c1	FN deposit inh 31
C[C@@H]1CN([C@@H](C)CO)C(=O)c2cc(NS(=O)(=O)c3ccc(Cl)cc3)ccc2O[C@@H](C)CCCCO[C@H]1CN(C)CC1CCCCC1	none (no result: FN deposit inh, S100A4 inh HTS, Vif inh)
CC(C)n1nnnc1C1c2ccccc2C(=O)N1CCc1c[nH]c2ccccc12 (stereo unspecified)	rRNA inh HTS -30 (no result: Vif inh, miR122 inh)
O=C(NC(=S)N1CCc2ccccc21)c1ccc(Br)o1	rRNA inh HTS -42 (no result: miR122 inh)
COc1ccccc1CN1C[C@H](C)[C@@H](OC)CN(C)C(=O)c2ccc(NC(C)=O)cc2OC[C@H]1C	none (no result: Vif inh)
CC1CCC(NC(=O)N(CCCl)N=O)CC1 (stereo unspecified)	Vif inh 59
Cc1c(NC(=O)c2cc3c(s2)-c2ccccc2OC3)cccc1[N+](=O)[O-]	Env fusion inh 86.7 (no result: rRNA inh HTS, S100A4 inh HTS)
CC1(c2cccc(Br)c2)NC(=O)N(CC(=O)Nc2ccc3c(c2)OCO3)C1=O (stereo unspecified)	rRNA inh HTS -22
CS(=O)(=O)N1[C@@H]2Cn3c(ccc(-c4cccc(F)c4)c3=O)[C@H]1[C@@H](C(=O)N1CCOCC1)[C@@H]2CO	none (no result: Env fusion inh, FN deposit inh, Vif inh)
C[C@@H]1CCCCO[C@H](CN(C)C(=O)Nc2cccc3ccccc23)[C@H](C)CN([C@H](C)CO)C(=O)c2cc(NS(=O)(=O)c3ccccc3)ccc2O1	Env fusion inh 62[16.7 µM] (no result: Vif inh)
Cc1cc(/C=C(/C#N)C(=O)Nc2ccccc2)c(C)n1-c1cccnc1	none (no result: Env fusion inh, FN deposit inh, miR122 inh)
C[C@@H]1CC=CC[C@@H](c2ccc3c(c2)OCO3)NC(=O)[C@H](C)N(C)C(=O)c2ccccc2O1 (mixture of isomers)	none (no result: Env fusion inh, S100A4 inh HTS, Vif inh, miR122 inh)
CO[C@@H]1CN(C)C(=O)c2cc(NC(=O)c3cnccn3)ccc2OC[C@H](C)N(CC2CC2)C[C@H]1C	none (no result: Env fusion inh, Vif inh, miR122 inh)
CC1CCN(S(=O)(=O)N2CCC(C(=O)NCCc3ccccc3)CC2)CC1	miR122 inh 142.9
C[C@@H]1CN([C@@H](C)CO)S(=O)(=O)c2ccc(C3=CCCC3)cc2O[C@@H]1CN(C)C(=O)C1CCOCC1	Env fusion inh 70[16.7 µM] (no result: Vif inh)
Cc1ccc(Cc2c(-c3cccc(Cl)c3)nc3ccc(Cl)cn23)cc1	none (no result: rRNA inh HTS, Vif inh)
C[C@@H]1CN([C@@H](C)CO)C(=O)c2cc(-c3ccncc3)cnc2O[C@H]1CN(C)C(=O)NC1CCCC1	none (no result: Vif inh, miR122 inh)
CCCc1ccc(-c2ccc(/C=C/C(=O)O)cc2)nc1	Env fusion inh 60.7, rRNA inh HTS -26.2 (no result: miR122 inh)
CN(Cc1ccccc1)C1=CC(=[N+]2CCCC2)CC(C)(C)C1	Env fusion inh 60.4, rRNA inh HTS -33.5
COc1ccc(NC(=O)COc2cc(C)cc(C)c2)cc1S(=O)(=O)N1CCCCC1	Env fusion inh 61
Cc1ccc(C(=O)N/C(=C\c2ccc(Br)cc2)c2nc(=S)[nH][nH]2)cc1	rRNA inh HTS -25 (no result: Env fusion inh, FN deposit inh)
CCC(=O)N1[C@H](CN(C)C(C)=O)[C@@H](c2ccc(-c3cccc(F)c3)cc2)[C@@H]1CO	none (no result: Env fusion inh, S100A4 inh HTS, Vif inh)
Cc1ccc(-n2nnc3c(=O)n(CC(=O)OCc4ccccc4)cnc32)cc1	Vif inh 75 (no result: miR122 inh)
O=S1(=O)N[C@@H](Cc2ccccc2)COc2cccc(N3CCC[C@H]3CO)c21	rRNA inh HTS -27 (no result: Vif inh, miR122 inh)
O=C1[C@H]2[C@@H](c3ccc(Cl)cc3)N3C(=O)N(c4cccc(Cl)c4)C(=O)[C@@]3(Cc3ccccc3)[C@H]2C(=O)N1C1CCCCC1	Env fusion inh 96.8 (no result: rRNA inh HTS, S100A4 inh HTS)
COc1ccccc1CNC(=O)C[C@H]1CC[C@H]2[C@@H](COC[C@@H](O)CN2C(=O)Nc2ccc(F)cc2)O1	none (no result: Vif inh)
CCN(CC)c1ccc(C2=NNC(=O)CC2C)cc1[N+](=O)[O-] (stereo unspecified)	Env fusion inh 87 (no result: rRNA inh HTS)
COc1ccc(OC)c(CNc2ccc3c(c2)CCC3)c1	none
COc1ccc(NC(=O)N[C@@H]2CC[C@H](CC(=O)NC3CCCCC3)O[C@@H]2CO)cc1	none (no result: Vif inh, miR122 inh)
C[C@@H]1CN([C@H](C)CO)C(=O)CCCn2nncc2CO[C@@H]1CN(C)C(=O)Nc1ccc(F)cc1	none (no result: Env fusion inh, Vif inh)
Cc1ccc(Cc2c(-c3cccc(Cl)c3)nc3ccc(C)cn23)cc1	Env fusion inh 61.8 (no result: Vif inh)
C[C@H](CO)N1C[C@H](C)[C@@H](CN(C)C(=O)Nc2ccc(F)cc2)OCc2ccccc2-c2c(n(C)c3ccccc23)C1=O	Env fusion inh 57.7[16.7 µM] (no result: Vif inh, miR122 inh)
C[C@H]1CN([C@@H](C)CO)S(=O)(=O)c2ccc(Br)cc2O[C@H]1CN(C)Cc1ccccc1	Env fusion inh 60.6![16.7 µM]
C[C@@H]1CN([C@@H](C)CO)C(=O)c2cc(C#CC3CC3)cnc2O[C@H]1CN(C)C(=O)C1CCCCC1	none (no result: FN deposit inh, S100A4 inh HTS, Vif inh)
CN(C)S(=O)(=O)c1cccc(NC(=O)COC(=O)/C=C/c2ccc3c(c2)OCO3)c1	rRNA inh HTS -26.9 (no result: FN deposit inh)
COc1ccc(S(=O)(=O)Nc2ccc3c(c2)C(=O)N([C@H](C)CO)C[C@H](C)[C@@H](CN(C)C(=O)NC(C)C)OCCCC[C@@H](C)O3)cc1	none (no result: FN deposit inh, Vif inh)
O=C(c1cccnc1)N1C[C@@H]2[C@H](c3ccccc31)[C@H](CO)N2C(=O)Nc1ccccc1	none (no result: Env fusion inh, Vif inh)
Cc1noc(C)c1NC(=O)Nc1ccc2c(c1)CC(=O)N([C@H](C)CO)C[C@@H](C)[C@H](CN(C)C(=O)Nc1ccc3c(c1)OCO3)O2	none (no result: FN deposit inh, Vif inh)
CCC1=NN(C(=O)C(=O)Nc2ccccc2OC)C(O)(C(F)(F)F)C1 (stereo unspecified)	none (no result: rRNA inh HTS, S100A4 inh HTS)
